Reference: ChEMBL document CHEMBL1921756, “Tyrphostin-like compounds with ubiquitin modulatory activity as possible therapeutic agents for multiple myeloma” (Bioorg Med Chem, 2011)

What was measured:
[1] = Antitumor activity against human MM1 cells after 24 to 72 hrs by MTT assay; format: functional, cell-based
Procedure, shortened: (§1)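 Myeloma lines grown in RPMI 1640 with 10% heat-inactivated FBS and 2 mM glutamine. 20,000 cells/well were exposed to a dilution range of compound in RPMI1640/10% FBS (final DMSO ≤0.1%), with vehicle-only controls, at 37 °C for 24–72 h (typically 72 h). MTT was added for 2 h at 37 °C, then lysis buffer (20% SDS, 50% DMF, pH 4.7) for 6 h.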

U-266 = assay: Antitumor activity against human U266 cells after 24 to 72 hrs by MTT assay; format: functional, cell-based; procedure, shortened: as §1
[2] = Antitumor activity against human OCI-My4 cells after 24 to 72 hrs by MTT assay; format: functional, cell-based; procedure, shortened: as §1
U373 MG = assay: Ratio of AG490 IC50 to compound IC50 for human U373MG cells; format: functional, U-373MG ATCC
[3] = Antitumor activity against human U373MG cells after 24 to 72 hrs by MTT assay; format: functional, cell-based, U-373MG ATCC; settings: U373 MG
Procedure, shortened: (§2)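 Tumor cells were plated at 20,000/well and given serially diluted compound in RPMI1640 with 10% FBS (final DMSO ≤0.1%) or vehicle alone, then incubated 24–72 h at 37 °C.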

[4] = Antitumor activity against human U87MG cells after 24 to 72 hrs by MTT assay; format: functional, cell-based, U-87MG ATCC; settings: U-87 MG; procedure, shortened: as §2
U-87 MG = assay: Ratio of AG490 IC50 to compound IC50 for human U87MG cells; format: functional, U-87MG ATCC

Compound | IC50 [1] | IC50 (U-266) | IC50 [2] | other results
N#C/C(=C\c1ccc([N+](=O)[O-])cc1)C(=O)NCc1ccccc1 | 7.5 µM | 9 µM | 12 µM | –
CCC[C@H](NC(=O)/C(C#N)=C/c1cccc(Br)n1)c1ccccc1 | 1 µM | 1.3 µM | 1.5 µM | –
C[C@H](NC(=O)/C(C#N)=C/c1cccc(Br)n1)c1ccc(Br)cc1 | 1.5 µM | 1.8 µM | 2 µM | –
COc1ccc([C@H](C)NC(=O)/C(C#N)=C/c2cccc(Br)n2)cc1 | 1.2 µM | 1.4 µM | 1.8 µM | –
N#C/C(=C\c1cccc(Br)n1)C(=O)N[C@@H]1CCc2ccccc21 | 2 µM | 2.5 µM | – | –
N#C/C(=C\c1cccc(Br)n1)C(=O)N[C@@H]1CCCc2ccccc21 | 1.5 µM | 1.9 µM | – | –
C[C@H](NC(=O)/C(C#N)=C/c1cccc(Br)n1)c1ccc(Cl)cc1 | 1.6 µM | 2 µM | 2.3 µM | –
N#C/C(=C\c1cccc(Br)n1)C(=O)N[C@@H](CO)c1ccccc1 | 2.8 µM | 3.5 µM | 3.9 µM | –
CC[C@H](NC(=O)/C(C#N)=C/c1cccc(Br)n1)c1ccccc1 | 1.1 µM | 1.4 µM | 1.7 µM | –
COc1cccc([C@H](C)NC(=O)/C(C#N)=C/c2cccc(Br)n2)c1 | 2.4 µM | 2.8 µM | 3.1 µM | –
N#C/C(=C\c1cccc(Br)n1)C(=O)N[C@H](c1ccccc1)C(F)(F)F | 9.6 µM | 11.1 µM | – | –
C[C@H](NC(=O)/C(C#N)=C/c1cccc(Br)n1)c1cccc(C(F)(F)F)c1 | 1.3 µM | 1.6 µM | 1.8 µM | –
C[C@H](NC(=O)/C(C#N)=C/c1cccc(Br)n1)c1ccc(F)cc1 | 1.2 µM | 1.4 µM | – | –
C[C@H](NC(=O)/C(C#N)=C/c1cccc(Br)n1)c1cc(C(F)(F)F)cc(C(F)(F)F)c1 | 1.3 µM | 1.5 µM | – | –
COC(=O)C[C@H](NC(=O)/C(C#N)=C/c1cccc(Br)n1)c1ccccc1 | 3.1 µM | 3.3 µM | – | –
C[C@H](NC(=O)/C(C#N)=C/c1cccc(Br)n1)c1ccccc1F | 1.8 µM | 2 µM | 2.4 µM | –
N#C/C(=C\c1ccc(Cl)c([N+](=O)[O-])c1)C(=O)NC(c1ccccc1)C1CC1 (stereo not given) | 2.5 µM | 2.8 µM | 2.9 µM | –
N#C/C(=C\c1ccc(N2CCCCC2)cc1)C(=O)NC(c1ccccc1)C1CC1 (stereo not given) | > 10 µM | > 10 µM | – | –
N#C/C(=C\c1cccc(Br)n1)C(=O)N[C@H](c1ccccc1)C1CC1 | 1.4 µM | – | – | –
CCCCCCc1ccc(/C=C(\C#N)C(=O)NC(c2ccccc2)C2CC2)cc1 (stereo not given) | > 10 µM | – | – | –
C[C@H](NC(=O)/C(C#N)=C/c1cccc(Br)n1)c1ccc(N)cc1 | > 10 µM | – | – | –
N#C/C(=C\c1cccc(Br)n1)C(=O)NCc1cccc(N)c1 | > 10 µM | – | – | –
CCC[C@H](NC(=O)/C(C#N)=C/c1ccc([N+](=O)[O-])cc1)c1ccccc1 | 2.94 µM | 3.6 µM | – | –
CCC[C@H](NC(=O)/C(C#N)=C/c1ccc([N+](=O)[O-])cc1[N+](=O)[O-])c1ccccc1 | > 10 µM | – | – | –

Compound | IC50 [1] | IC50 (U-266) | IC50 [2] | other results
CCC[C@H](NC(=O)/C(C#N)=C/c1ccccc1)c1ccccc1 | 6.25 µM | 7.2 µM | – | –
CCC[C@H](NC(=O)/C(C#N)=C/c1cccc([N+](=O)[O-])c1)c1ccccc1 | 1.73 µM | 2.1 µM | 2.2 µM | –
CCC[C@H](NC(=O)/C(C#N)=C/c1ccc(Cl)c([N+](=O)[O-])c1)c1ccccc1 | 1.58 µM | 1.8 µM | 1.9 µM | –
CCC[C@H](NC(=O)/C(C#N)=C/c1c(Cl)cccc1[N+](=O)[O-])c1ccccc1 | > 10 µM | – | – | –
CCC[C@H](NC(=O)/C(C#N)=C/c1ccc(O)cc1)c1ccccc1 | > 10 µM | – | – | –
CCC[C@H](NC(=O)/C(C#N)=C/c1ccc(O)c([N+](=O)[O-])c1)c1ccccc1 | 8.2 µM | 9.3 µM | 9.7 µM | –
CCC[C@H](NC(=O)/C(C#N)=C/c1ccc(O)c(Br)c1)c1ccccc1 | > 10 µM | – | – | –
CC(=O)OC[C@H](NC(=O)/C(C#N)=C/c1cccc(Br)n1)c1ccccc1 | 2.6 µM | 2.8 µM | 2.9 µM | –
C[C@H](NC(=O)/C(C#N)=C/c1ccc([N+](=O)[O-])c([N+](=O)[O-])c1)c1ccccc1 | > 10 µM | – | – | –
N#C/C(=C\c1cccc(Br)n1)C(=O)NC(c1ccccc1)c1ccccc1 | 5 µM | 5.8 µM | 6.2 µM | –
N#C/C(=C\c1cccc(Br)n1)C(=O)N[C@@H](Cc1ccccc1)c1ccccc1 | 2.5 µM | 2.7 µM | 2.9 µM | –
N#C/C(=C\c1ccc(Cl)c([N+](=O)[O-])c1)C(=O)N[C@@H](CO)c1ccccc1 | > 10 µM | – | – | –
C[C@H](NC(=O)/C(C#N)=C/c1ccc2c(c1)OCCN2C)c1ccccc1 | > 10 µM | – | – | –
C[C@H](NC(=O)/C(C#N)=C/c1ccc2c(c1)OC(F)(F)O2)c1ccccc1 | > 10 µM | – | – | –
N#C/C(=C\c1ccc(-c2cccc([N+](=O)[O-])c2)o1)C(=O)NC(c1ccccc1)C1CC1 (stereo not given) | > 10 µM | – | – | –
CCC(NC(=O)/C(C#N)=C/c1ccc(-c2cccc([N+](=O)[O-])c2)o1)c1ccccc1 (stereo not given) | > 10 µM | – | – | –
N#C/C(=C\c1ccc(-c2cccc([N+](=O)[O-])c2)o1)C(=O)NCc1ccccc1Cl | > 10 µM | – | – | –
Cc1ccc(CNC(=O)/C(C#N)=C/c2ccc(-c3cccc([N+](=O)[O-])c3)o2)cc1 | > 10 µM | – | – | –
COc1cccc(CNC(=O)/C(C#N)=C/c2ccc(-c3cccc([N+](=O)[O-])c3)o2)c1 | > 10 µM | – | – | –
Cc1ccc(CNC(=O)/C(C#N)=C/c2ccc(-c3cccc([N+](=O)[O-])c3)o2)o1 | > 10 µM | – | – | –
N#C/C(=C\c1ccc(O)c(O)c1)C(=O)NCc1ccccc1 | > 10 µM | > 12.5 µM | > 12.5 µM | –
N#C/C(=C\c1cccc(Br)n1)C(=O)NC(c1ccccc1)C1CC1 (racemic) | 1.1 µM | 1.3 µM | 1.6 µM | –
C[C@H](NC(=O)/C(C#N)=C/c1cccc(Br)n1)c1ccccc1 [WP 1066] | 1.2 µM | 1.5 µM | 1.8 µM | Ratio IC50 (U373 MG): 8; IC50 [3]: 3.7 µM; IC50 [4]: 5.6 µM; Ratio IC50 (U-87 MG): 18
